Screening results from PubChem BioAssay.
CHRM4 agonist: agonists of human muscarinic M4 receptor (CHRM4) | P08173 | CHO-K1 hM4/Gqi5, Fluo-8 calcium fluorescence; vehicle 0%, full acetylcholine response 100% | 0.14% of 360,000 active | activation, % at 3 µM;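 active = activation above the run mean over all test wells plus 3 SD, cut at about 32% in these data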;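 note: peak over basal fluorescence ratio per well then scaled between controls; 0% = DMSO wells and 100% = acetylcholine at EC100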
Target sequence (P08173 whole entry, looked up): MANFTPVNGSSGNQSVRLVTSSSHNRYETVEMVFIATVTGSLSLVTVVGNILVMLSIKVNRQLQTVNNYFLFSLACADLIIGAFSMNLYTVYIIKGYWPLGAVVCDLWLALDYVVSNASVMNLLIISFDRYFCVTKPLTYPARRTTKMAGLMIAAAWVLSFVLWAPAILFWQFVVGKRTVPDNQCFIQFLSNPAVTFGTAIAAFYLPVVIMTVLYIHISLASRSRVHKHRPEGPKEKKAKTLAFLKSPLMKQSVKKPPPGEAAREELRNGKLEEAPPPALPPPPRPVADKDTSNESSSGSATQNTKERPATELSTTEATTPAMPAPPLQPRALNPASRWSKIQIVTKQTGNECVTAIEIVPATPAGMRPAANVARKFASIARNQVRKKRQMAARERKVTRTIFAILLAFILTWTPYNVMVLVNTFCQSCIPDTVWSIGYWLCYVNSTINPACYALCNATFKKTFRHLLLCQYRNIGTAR
CHRM4 PAM: positive allosteric modulators of human muscarinic M4 receptor; P08173; 0.4% of 360,000 active; AID 624126; activation, % at 3 µM; CHO-K1 hM4/Gqi5, Fluo-8 calcium fluorescence, ACh EC20; 0% = ACh EC20, 100% = maximal ACh;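 active = activation above its plate's cutoff, the mean activation of sample wells plus 3 SD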
CHRM5 agonist: CHRM5 agonism in calcium assay. activation, % at 3 µM. CHO-K1 hM5 cells, Fluo-8 calcium fluorescence; 0% DMSO wells, 100% maximal acetylcholine response. P08912. AID 624037. 0.19% of 360,000 active;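 active = activation above the run's mean over test compounds plus 3 SD, cut at about 23% in these data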;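 note: signal is peak over basal fluorescence ratio across the kinetic read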
CHRM5 antagonist: CHRM5 antagonism in calcium assay; P08912; inhibition, % at 3 µM; 0.59% of 360,000 active; CHO-hM5 cells, Fluo-8 calcium fluorescence, ACh EC80;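 active = inhibition above a per-plate cutoff, the mean of that plate's test compounds plus 3 SD, cut at about 27% in these data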;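 note: 0% = acetylcholine EC80 with DMSO and 100% = DMSO without agonist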
CHRM4 antagonist: CHRM4 antagonism in calcium assay | AID 624125 | CHO-hM4 cells, ACh EC80, Fluo-8 calcium fluorescence | inhibition, % at 3 µM | 0.73% of 360,000 active;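 active = inhibition above its plate's cutoff, the mean inhibition of sample wells plus 3 SD, cut at about 27% in these data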;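 note: 0% = acetylcholine EC80 with DMSO and 100% = DMSO without agonist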
M5 PAM: potentiates acetylcholine response at human M5 receptor. CHO-K1 hM5, Fluo-8 calcium, ACh EC20 PAM; 0% = ACh EC20, 100% = ACh EC100. activation, % at 3 µM. 0.3% of 360,000 active. P08912. AID 624038;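 active = activation above the run cutoff, the mean activation of all test compounds plus 3 SD, cut at about 18% in these data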
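Measured by: Fluo-8 calcium fluorescence; material: human M5 receptor in CHO-K1 cells; schedule: Post-acetylcholine fluorescence recording 140 s; benchmarks: low control EC20 acetylcholine (0%), high control EC100 acetylcholine (100%); read-out: Max/basal fluorescence ratio as % of EC20–EC100 ACh window; compound: single dose, 3 µM nominal final test concentration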
* marks the source's active call; other numbers are inactive results. In the library only some 1.8% were active in any assay of this set; here they are far more common.

SMILES | CHRM4 agonist | CHRM4 PAM | CHRM5 agonist | CHRM5 antagonist | CHRM4 antagonist | M5 PAM
COc1ccc(CC(N)c2csc(Nc3cccc(OC)n3)n2)cc1 (stereo unspecified) | 18.2 | 4.0 | 5.8 | 2.1 | 0.4 | 2.3
COc1cc(/C=C2\SC(N)=NC2=O)cc(Br)c1O | 6.8 | -7.0 | 23.7* | -7.0 | -0.6 | -9.5
COc1ccc(NC(=O)Nc2ccc3c(c2)C(=O)N([C@H](C)CO)C[C@H](C)[C@@H](CN(C)S(C)(=O)=O)O3)cc1 | 1.4 | 11.2 | 3.3 | 1.4 | -7.6 | 2.1
N#CCc1ccc(OCCCN2CCC(C(O)(c3ccccc3)c3ccccc3)CC2)cc1 | 21.6 | -13.6 | -3.3 | 71.1* | 59.5* | -23.6
CC(=O)c1ccc(NC(=S)NCc2ccc(Cl)cc2Cl)cc1 | 17.9 | -18.4 | 8.0 | 29.2* | 17.7 | -25.3
CC(C)CN(C(=O)CN(C)S(=O)(=O)c1ccc(Cl)cc1)C1CCS(=O)(=O)C1 (stereo unspecified) | 1.1 | 0.5 | -3.4 | 17.7 | 8.6 | -4.6
N#C/C(=C\c1ccco1)C(=O)NCc1ccccc1 | 0.1 | -2.9 | -0.4 | -9.3 | -6.6 | 7.4
CCN(CC)CCCNC(=S)N1CCC(c2nc3ccccc3[nH]2)CC1 | -0.2 | -5.1 | -9.2 | -9.0 | 8.3 | 14.2
O=C(NCc1cccnc1)c1cccc2c1C(=O)N(Cc1cccnc1)C2 | 1.4 | 7.2 | -6.3 | -3.7 | 0.4 | 18.6*
Cc1ccc(NC(=O)N2CCC(NC(=O)C(C)(C)C)CC2)cc1 | 0.3 | 8.9 | -4.7 | -0.4 | -6.1 | 42.5*
COc1ccc2c(CN3CCCCCCC3)cc(=O)oc2c1 | -2.8 | -7.5 | 3.3 | -5.5 | 8.5 | 2.1
NC(Cc1ccc(C(F)(F)F)cc1)c1csc(NC(=O)NCCc2ccccc2)n1 (stereo unspecified) | 39.3* | -7.8 | 4.2 | 3.7 | 41.3* | 4.2
CCCN(CCC)C(=O)c1cc2c(=O)n3cccc(C)c3nc2s1 | 4.9 | 5.0 | -3.2 | 1.7 | -16.3 | -2.4
CCN(CC)CCCN(C(=O)c1ccc(Br)cc1)c1nc(-c2ccc(OC)cc2)cs1 | 8.5 | 46.5* | -4.0 | -2.2 | 8.8 | 3.4
CCN(CC)CCNC(=O)C(=O)NCC1OCCN1S(=O)(=O)c1cccs1 (stereo unspecified) | 1.3 | 5.4 | -1.1 | -14.9 | 4.3 | 14.1
O=C(CC(=O)c1cc(Cl)ccc1O)c1ccccc1 | -0.2 | 5.0 | 0.6 | 0.9 | -8.5 | -0.2
COC(=O)c1cc(NC(=O)Cn2c(=O)cnc3ccccc32)cc(C(=O)OC)c1 | 1.2 | 3.5 | -4.0 | -6.5 | -9.1 | 20.2*
N#Cc1ccc(NC(=O)Nc2cccc(C#N)c2)cc1 | 25.7 | -12.1 | 11.8 | 31.9* | 8.2 | -17.3
C#CCOCCOCCOCCNc1nc(N2CCN(C(=O)CCCCCCCCCCNC(=O)[C@@H](CCC(=O)O)n3cc(CCCCCN)nn3)CC2)nc(N2CCN(C(=O)CCCCCCCCCCNC(=O)[C@H](CO)n3cc(CCCCCN)nn3)CC2)n1 | 1.4 | -4.0 | 1.3 | 0.9 | 7.3 | -2.5
CN1CCN(C2CN(Cc3cn(Cc4cccc(C(F)(F)F)c4)nn3)S(=O)(=O)C2)CC1 (stereo unspecified) | 0.4 | 8.6 | -0.9 | -3.3 | -6.5 | 9.4
COc1ccc(OC)c2[nH]c(=O)c(CCNC(=O)c3ccc(S(=O)(=O)N(C)C)cc3)cc12 | 3.6 | 27.8* | 1.6 | 15.6 | 10.6 | 2.7
CC1(c2ccc(OC(F)F)cc2)NC(=O)N(/N=C/c2c(O)ccc3ccccc23)C1=O (stereo unspecified) | 0.8 | 20.3* | -0.1 | 1.7 | 8.3 | -0.1
Cc1cccc(N2C(=O)CC(N3CCN(Cc4ccc5c(c4)OCO5)CC3)C2=O)c1 (stereo unspecified) | 1.1 | 5.8 | -2.8 | 16.0 | -1.3 | 18.2*
CC1CN(S(=O)(=O)c2ccccc2)C(C)N1C(=O)N1CCOCC1 (stereo unspecified) | 0.6 | 13.3 | -4.7 | 2.5 | -4.3 | 1.9
CCOP(=O)(OCC)C(NC(=O)c1cc([N+](=O)[O-])cc([N+](=O)[O-])c1)C(F)(F)F (stereo unspecified) | 1.4 | 0.4 | -1.4 | 6.3 | 0.7 | 11.0
SMILES | CHRM4 agonist | CHRM4 PAM | CHRM5 agonist | CHRM5 antagonist | CHRM4 antagonist | M5 PAM
Nc1cc(=O)nc(SCC(=O)Nc2ccccc2Cl)n1-c1ccccc1 | 0.8 | 2.4 | -2.0 | 0.2 | -8.6 | -0.7
O=C(c1ccco1)N1CCN(Cc2cc(=O)c(OCc3ccc(F)cc3)co2)CC1 | 0.6 | -2.4 | 4.6 | 3.8 | 6.9 | -8.0
CC(C)(C)c1ccc(OCCOc2ccc(C(C)(C)C)cc2NC=O)c(NC=O)c1 | 19.2 | -14.9 | 0.7 | 28.4* | 30.6* | -21.1
O=C(O)C(Cc1c[nH]c2ccccc12)NS(=O)(=O)c1ccc(F)cc1 (stereo unspecified) | 1.4 | -5.5 | 1.1 | -6.6 | 2.3 | 0.2
CC(=O)C1=C(C)NC(SCC(=O)c2ccc(F)cc2)=C(C#N)C1c1ccco1 (stereo unspecified) | 11.6 | 18.4* | -0.3 | 7.5 | -3.0 | -5.7
CCCCNc1c2c3c(cccc3n(C)c1=O)C(=O)c1ccccc1-2 | 175.9* | -39.4 | 140.2* | 71.4* | 76.6* | -17.5
CCNc1ccc2noc3c2c1C(=O)c1ccccc1-3 | 45.8* | -21.7 | 37.0* | 38.5* | 23.9 | -15.7
COc1ccc(-n2ncc3c2CC(C)(C)CC3NC(=O)CCCN2CCCC2=O)cc1 (stereo unspecified) | -1.3 | 8.5 | -4.4 | 17.7 | 3.2 | -3.1
Cc1cc(/C=C2\C(=N)N3N=C(c4ccco4)SC3=NC2=O)c(C)n1Cc1ccccc1 | 8.2 | -20.8 | 1.1 | 1.0 | 8.0 | -10.3
CCOC(=O)c1ccc(NC(=O)CSc2nnc(-c3cccs3)n2C)cc1 | 1.6 | 4.2 | 3.1 | -8.1 | -9.2 | 20.7*
CC1Cc2nc(SCC(=O)NCc3ccccc3)n(Cc3ccccc3)c(=O)c2S1 (stereo unspecified) | 4.2 | -16.1 | -3.7 | -4.0 | 37.9* | -6.4
O=C(Nc1ccccn1)c1ccc(S(=O)(=O)N2CCCCC2)cc1 | 4.3 | 14.5 | -0.5 | 2.7 | -16.9 | -2.7
C=CCn1c(SCCC)nc(O)cc1=O | 62.1* | -3.7 | 22.2 | 8.7 | 2.5 | -9.2
N#Cc1ccccc1/C=C/C(=O)N1CCOCC1 | 10.0 | -8.2 | 33.6* | 12.2 | 4.5 | -23.4
Cc1occc1C(=O)N/N=C/C=C/c1ccc(N(C)C)cc1 | 0.6 | 2.4 | -4.5 | 12.6 | -3.2 | -0.9
Cc1[nH]c(=O)c(C#N)c(C)c1CCC(=O)Nc1cc(S(C)(=O)=O)ccc1Cl | -0.1 | 20.3* | -1.9 | 2.9 | -33.0 | 0.1
CCOC(=O)C1(Cc2cccc(Cl)c2)CCCN(C(=O)CCOC)C1 (stereo unspecified) | 1.8 | 23.8* | 1.3 | -10.1 | -14.9 | 6.0
COc1ccc(NC(=O)C[C@H]2C(=O)N(c3ccc(Br)cc3)C[C@@H]2C)cc1 | 5.8 | -5.6 | 1.9 | -7.4 | -2.8 | 1.1
